Fibroblast inh: blocks proliferation of human lung fibroblasts. LL 47 human lung fibroblast viability, ATP luminescence; hits give low values. 1.1% of 85,000 active. viability, % at 10 µM. AID 719;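 active means viability at or below 50% in the single dose screen; inactive means viability above 50%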;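 further: compound exposure lasted 72 h before the ATP readout; 100% = median luminescence of untreated cell-only wells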
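Signal: luminescent ATP detection, CellTiter-Glo; assay system: LL 47 human lung fibroblasts; input: 1,150 cells/well; incubation: overnight cell rest, 72 h compound treatment at 37 °C; measure: % viability versus median cells-only luminescence; medium: IMEM growth medium with 15% fetal bovine serum; dosing: compound addition at 0.1% DMSO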
PTEN del growth: PTEN-deleted cell growth suppression; AID 827; HCT116 PTEN-null viability, CellTiter-Glo, 60 h; hits give low values; viability, % at 10 µM; 1.2% of 140,000 active;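 active means viability at or below a set limit, 4 SD under the median of all tested compounds, cut at about 3.7% in these data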;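 further: PTEN knockout HCT116 line with beta catenin targeted HCT116 as companion control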
H69AR growth 86K: growth inhibitors of human H69AR lung tumor cells. H69AR lung tumor viability, ATP luminescence, 72 h; hits give low values. viability, % at 10 µM. 6% of 85,000 active. AID 598;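 active means viability at or below 40%; inactive means viability above 40%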;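 further: multidrug resistant small cell line overexpressing MRP-1 efflux transporter; 100% = mean luminescence of untreated control wells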
HCT116 bCat-KO: beta-catenin-lacking colon tumor cell growth suppression; HCT116 beta-catenin knockout viability, CellTiter-Glo, 60 h; hits give low values; viability, % at 10 µM; AID 818; 1.5% of 140,000 active;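 active means viability at or under a set limit, the compound median less 4 SD, cut at about 6% in these data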;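 further: 0% = Hyamine 1622 control at 20 µM and 100% = untreated cell control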
HUVEC prolif 384: blocks proliferation of human endothelial cells. HUVEC proliferation, CellTiter-Glo luminescence, 72 h; hits give low values. viability, % at 10 µM (by protocol). 1.1% of 86,000 active. AID 648;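 active means viability at or below 30%; inactive means viability above 30%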;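 further: 100% = median luminescence of DMSO-only cell control wells on each plate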
* marks the source's active call; other numbers are inactive results; · = no result given. The full list was thinned out, with hits kept by preference.

SMILES | Fibroblast inh | PTEN del growth | H69AR growth 86K | HCT116 bCat-KO | HUVEC prolif 384
Cc1ccc(-c2nnc3c(C(F)(F)F)nc4ccccc4n23)cc1 | · | 8 | · | 4.7* | ·
COc1ccc2cc(/C(C)=N/NC(=O)c3cc(-c4cccnc4)nc4ccccc34)ccc2c1 | · | 95 | · | 91 | ·
C=CCOc1ccccc1/C=N/NC(=O)c1ccc(Cl)cc1Cl | · | 92 | · | 85 | ·
CCOc1ccc(-c2nnc(NC(=O)c3ccc(OCC(C)C)c(OC)c3)o2)cc1 | 54 | 18 | 29* | 20 | 19*
Cc1cc(Br)ccc1SCC(=O)OCC(=O)Nc1ncc(C(F)(F)F)cc1Cl | · | 97 | · | 94 | ·
Cc1cc(C(=O)CSc2n[nH]c(N)n2)c(C)n1-c1ccc2c(c1)OCO2 | · | 63 | · | 61 | ·
CCOC(=O)Cn1c(=O)oc2cc(S(=O)(=O)N3CCN(C(=O)c4ccco4)CC3)ccc21 | · | 100 | · | 95 | ·
CCOc1cc(/C=N/Nc2ccccc2Cl)ccc1OCC(=O)O | · | 94 | · | 83 | ·
Cc1ccc(-c2csc(=Nc3cccnc3)n2CCCn2ccnc2)cc1C | · | 44 | · | 51 | ·
CC1=C(C(=O)Nc2cccc(C)c2C)C(c2cccs2)NC(=S)N1 (configuration not stated) | · | 89 | · | 86 | ·
COc1ccc(C2=NC(=O)/C(=C\c3cc(OC)c(OC)c(OC)c3)O2)cc1 | · | 100 | · | 92 | ·
CCCn1c(SCC(=O)Nc2ccc3c(c2)OCCO3)nnc1-c1ccco1 | · | 85 | · | 87 | ·
CCOC(=O)c1ccc(N2C(=O)c3n[nH]c(-c4ccco4)c3C2c2cccc([N+](=O)[O-])c2)cc1 (configuration not stated) | · | 48 | · | 56 | ·
CCOC(=O)Cn1c(=NC(=O)c2sc3ccccc3c2Cl)sc2cc(S(N)(=O)=O)ccc21 | · | 2.8* | · | 26 | ·
COc1ccc2oc(C(=O)C3CC3)c(NC(=O)CCCN3C(=O)c4ccccc4C3=O)c2c1 | 92 | · | 31* | · | 86
O=S(=O)(c1ccc(Nc2ccc(-c3ccc4c(c3)OCCO4)nn2)cc1)N1CCCC1 | 65 | 43 | 21* | 42 | 16*
CC(C)CNC(=O)c1coc(=O)c(Br)c1 | 27* | 68 | 0.8* | 74 | 84
N=c1c2c(-c3ccccc3)c(-c3ccccc3)n(Cc3ccco3)c2ncn1CCO | 50 | 1.7* | 17* | 1.4* | 42
O=C(O)c1ccc2c(c1)C(=O)N(N1C(=O)c3ccccc3C1=O)C2=O | · | 102 | · | 92 | ·
O=C(N/C=N/OCc1ccc(Cl)cc1Cl)NOCc1c(Cl)cccc1Cl | 87 | 48 | 11* | 38 | 33
O=C(CC1(O)C(=O)N(Cc2ccccc2)c2ccccc21)c1ccc2c(c1)OCO2 (configuration not stated) | 100 | 91 | 76 | 103 | 93
CCCOCCOC(=O)c1[nH]c2c(c1C)C(=O)CC(c1cc(OC)ccc1OC)C2 (configuration not stated) | 63 | 18 | 19* | 12 | 45
CCOn1c(=O)c(-c2cc3ccccc3o2)[n+]([O-])c2ccccc21 | 86 | 97 | 51 | 92 | 81
O=C(CSc1nc2ccccc2nc1SCC(=O)N1CCCCC1)N1CCCCC1 | · | 84 | · | 81 | ·
COc1cccc(/C=N/NC(=O)c2c(-c3ccccc3)noc2C)c1O | · | 7 | · | 5.8* | ·
SMILES | Fibroblast inh | PTEN del growth | H69AR growth 86K | HCT116 bCat-KO | HUVEC prolif 384
c1ccc(CN2CCN(c3nc(-c4ccccn4)nc4ccccc34)CC2)cc1 | 45* | 13 | 3.2* | 33 | 14*
Cc1ccc(S(=O)(=O)/N=C(\Sc2ccccc2)c2ccccc2)cc1 | 60 | 92 | 41 | 87 | 35
Cc1nc2ccccn2c1C(=O)N=Nc1c(O)[nH]c2ccccc12 | · | 92 | · | 98 | ·
Cc1cc(Nc2ccccc2)nn1C(=O)c1ccccc1 | 92 | 1.2* | 91 | 1.5* | 109
CCOC(=O)c1cnc2c(N=Nc3ccccc3)c(N)nn2c1N | · | 95 | · | 86 | ·
Cc1cc(C)c(C)c(S(=O)(=O)N2CCN(CC(=O)Nc3ccc([N+](=O)[O-])cc3)CC2)c1C | · | 84 | · | 86 | ·
Cc1ccc(Cl)cc1N1CCN(C(=O)Cc2ccc(-n3c(=O)[nH]c4ccsc4c3=O)cc2)CC1 | · | 68 | · | 71 | ·
Cc1ccsc1/C=C/c1ccc2cccc(O)c2n1 | 45* | 4 | 18* | 5.0* | 62
O=C(CSc1nnc(SCc2cccc3ccccc23)s1)N=Nc1c(O)[nH]c2ccccc12 | · | 1.0* | · | 4.3* | ·
O=C(Nc1ccc2nc(-c3ccccn3)[nH]c2c1)C1CCCCC1 | 99 | 89 | 26* | 95 | 78
CN(C)/N=C/C=C1\CC/C(=C\c2ccc(Br)cc2)C1=O | 96 | 87 | 24* | 85 | 82
CCn1c(SCC(=O)N2CCOCC2)nc2oc3c(Cl)cc(Cl)cc3c(=O)c2c1=O | 87 | 13 | 14* | 11 | 88
CCOc1ccc(-n2c(N)c(-c3nc4ccccc4[nH]3)sc2=S)cc1 | 74 | 88 | 22* | 99 | 54
CC(C)CN1C(=S)SC(C)(C)C1n1oc(=O)n(-c2ccccc2)c1=O (configuration not stated) | · | 53 | · | 47 | ·
N#Cc1c(-c2ccco2)cc(-c2ccccn2)nc1N | 88 | 88 | 35* | 88 | 86
Cc1ccc(-c2onc3ccc(C=O)cc23)cc1 | 91 | 36 | 33* | 25 | 57
Cc1ccc(NC(=O)c2cc(N3CCOCC3)nc3ccccc23)cc1 | 86 | 61 | 33* | 73 | 91
CCCn1c(/C=N/Nc2nc3ccccc3[nH]2)nc2ccccc21 | · | 3.0* | · | 3.6* | ·
Cc1cc(C)nc(-n2nc(C)cc2NC(=O)CN2CCC(C)CC2)n1 | 92 | 94 | 9.5* | 81 | 112
Cc1cccc(C)c1NC(=S)N(c1ccccc1)C(C)C | · | 96 | · | 87 | ·
O=C(COC(=O)c1cccnc1Cl)Nc1nc(-c2ccccc2)cs1 | · | 97 | · | 95 | ·
CCOC(=O)C1=C(CSCc2ccccc2)NC(=O)NC1c1cc(C)ccc1C (configuration not stated) | 98 | 49 | 32* | 53 | 94
CSc1ccc2c(c1)N(CCC1CCCCN1C)c1ccccc1S2 (configuration not stated) | · | 1.4* | · | 1.2* | ·

High-throughput results: PubChem BioAssay, SRMLSC
